One assay has as its target calmodulin (CaM). Briefly: 15N-HSQC NMR titration of 15N-CaM. The settings on record: reference: unmodified AQP0CBD peptide, second binding event (1:2); sites S235.
The next assay deals with 15N-CaM (Homo sapiens, UniProt P0DP23). Briefly: NMR titration of 15N-CaM with AQP0 peptides. The conditions noted are these: 25°C, pH 6.5, Ca^2+, data not shown. The assay is classed as binding, vertebrate.
The nature of assay [1]: CaM pull-down assay with lens membranes. The assay is classed as binding, lamb. The settings on record: Ca^2+ treated lens pellets, molar excess EGTA, data not shown. The gist of the method:
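Lamb lens fiber-cell membranes (2mg/ml total protein) were incubated with recombinant vertebrate CaM (0.67mg/ml) in 10mM Tris pH 8.0, 10mM CaCl2 for 30 minutes at 37°C. Binding was stopped on ice, and free CaM was removed by centrifugation at 10,000xg with 4 pellet washes. Molar excess EGTA was then added to the Ca2+-treated pellets. CaM was detected by SDS-PAGE with silver staining and by western blot.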

For the molecule “Aquaporin-0 (AQP0, MIP) 223-242 (from UniProt Q6J8I9) S235-P peptide, second binding event (1:2)”, the KD result in the assay with calmodulin (CaM) is “weaker; reference 6.5 ± 5.5 × 10−6”.

Turning to “AQP0loop: peptide corresponding to a cytosolic AQP0 loop, residues 148–158, negative control (TYDERRNGRLG)”, in the assay with 15N-CaM, the “interaction of control peptide with CaM” value is “no interaction”.

For the molecule `O=C(O)CN(CCOCCOCCN(CC(=O)O)CC(=O)O)CC(=O)O` [EGTA], in assay [1], the “removal of membrane-bound CaM by EGTA” value was “efficiently removed”.

Values taken from paper PMC2605016 (Structure (London, England : 1993), 2008).
